In ChEMBL document CHEMBL2429794, “Tuning the antibacterial activity of amphiphilic neamine derivatives and comparison to paromamine homologues” (J Med Chem, 2013):
Converted amounts (≈) assume the structure as drawn.

What was measured:
Staphylococcus aureus [1] = assay: Antibacterial activity against Staphylococcus aureus expressing aminoglycoside-6'-N-acetyltransferase/2''-O-phosphoryltransferase after 24 hrs by geometric microdilution method; format: functional
How it was run: (§1)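 Broth cultures were incubated in plates at 37 °C, and growth was read as absorbance at 650 nm after 1, 4, 7 and 24 h. Ampicillin (16 mg/L) was the positive control and DMSO the negative control. Each MIC (μg/mL) is the average of at least three determinations.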

Acinetobacter lwoffii [2] = assay: Antibacterial activity against Acinetobacter lwoffii ATCC 17925 after 24 hrs by geometric microdilution method; format: functional; conditions: ATCC 17925, 24 h
Pseudomonas aeruginosa [3] = assay: Antibacterial activity against Pseudomonas aeruginosa F03 expressing AAC6'-2A after 24 hrs by geometric microdilution method; format: functional; conditions: F03, 24 h
Staphylococcus aureus [4] = assay: microbe, parasite or virus in culture; conditions: ATCC 25923, 24 h
Staphylococcus aureus [5] = assay: Antibacterial activity against healthcare-acquired methicillin-resistant Staphylococcus aureus ATCC 33592 after 24 hrs by geometric microdilution method; format: functional; conditions: ATCC 33592, 24 h; how it was run: as §1
Staphylococcus aureus [6] = assay: Antibacterial activity against Staphylococcus aureus expressing aminoglycoside-3'-O-phosphoryltransferase after 24 hrs by geometric microdilution method; format: functional; how it was run: as §1
Staphylococcus aureus [7] = assay: Antibacterial activity against 14- and 15-membered macrolide-resistant Staphylococcus aureus expressing MsrA efflux pump after 24 hrs by geometric microdilution method; format: functional; how it was run: as §1
Klebsiella pneumoniae = assay: Antibacterial activity against Klebsiella pneumoniae ATCC 700603 after 24 hrs by geometric microdilution method; format: functional; conditions: ATCC 700603, 24 h
Escherichia coli [8] = assay: microbe, parasite or virus in culture; conditions: ATCC 25922, 24 h
Acinetobacter lwoffii [9] = assay: Antibacterial activity against Acinetobacter lwoffii AI.88-483 expressing APH3'-6A after 24 hrs by geometric microdilution method; format: functional; conditions: AI.88-483, 24 h
Staphylococcus aureus [10] = assay: Antibacterial activity against fluoroquinolone-resistant Staphylococcus aureus 1199B expressing NorA efflux pump after 24 hrs by geometric microdilution method; format: functional; how it was run: as §1
Staphylococcus aureus [11] = assay: Antibacterial activity against Staphylococcus aureus expressing aminoglycoside-[…] after 24 hrs by geometric microdilution method; format: functional; how it was run: as §1
Escherichia coli [12] = assay: Antibacterial activity against Escherichia coli PAZ505H8101 expressing AAC6'-1B after 24 hrs by geometric microdilution method; format: functional; conditions: PAZ505H8101, 24 h
Escherichia coli [13] = assay: Antibacterial activity against Escherichia coli L58058.1 expressing ANT2''-1A after 24 hrs by geometric microdilution method; format: functional; conditions: L58058.1, 24 h
Pseudomonas aeruginosa [14] = assay: Antibacterial activity against Pseudomonas aeruginosa PA22 (PT629) expressing MexXY after 24 hrs by geometric microdilution method; format: functional
Staphylococcus aureus [15] = assay: Antibacterial activity against vancomycin-resistant Staphylococcus aureus VRS2 after 24 hrs by geometric microdilution method; format: functional; conditions: VRS2, 24 h; how it was run: as §1
Pseudomonas aeruginosa [16] = assay: Antibacterial activity against Pseudomonas aeruginosa ATCC 27853 after 24 hrs by geometric microdilution method; format: functional; conditions: ATCC 27853, 24 h

| SMILES | MIC (Staphylococcus aureus [1]) [mg/L] | MIC (Acinetobacter lwoffii [2]) [mg/L] | MIC (Pseudomonas aeruginosa [3]) [mg/L] | MIC (Staphylococcus aureus [4]) [mg/L] | MIC (Staphylococcus aureus [5]) [mg/L] | MIC (Staphylococcus aureus [6]) [mg/L] | MIC (Staphylococcus aureus [7]) [mg/L] | MIC (Klebsiella pneumoniae) [mg/L] | MIC (Escherichia coli [8]) [mg/L] | MIC (Acinetobacter lwoffii [9]) [mg/L] | MIC (Staphylococcus aureus [10]) [mg/L] | MIC (Staphylococcus aureus [11]) [mg/L] | MIC (Escherichia coli [12]) [mg/L] | MIC (Escherichia coli [13]) [mg/L] | MIC (Pseudomonas aeruginosa [14]) [mg/L] | MIC (Staphylococcus aureus [15]) [mg/L] | MIC (Pseudomonas aeruginosa [16]) [mg/L] |
| --- | --- | --- | --- | --- | --- | --- | --- | --- | --- | --- | --- | --- | --- | --- | --- | --- | --- |
| N[C@H]1[C@@H](O[C@H]2[C@H](O)[C@@H](OCc3cccc4ccccc34)[C@H](N)C[C@@H]2N)O[C@H](CO)[C@@H](OCc2cccc3ccccc23)[C@@H]1OCc1cccc2ccccc12 | 8 (≈ 10.8 µM) | 1 (≈ 1.34 µM) | 32 (≈ 43 µM) | 2 (≈ 2.69 µM) | 32 (≈ 43 µM) | 4 (≈ 5.38 µM) | 8 (≈ 10.8 µM) | 128 (≈ 172 µM) | 16 (≈ 21.5 µM) | 128 (≈ 172 µM) | 8 (≈ 10.8 µM) | 16 (≈ 21.5 µM) | 16 (≈ 21.5 µM) | 16 (≈ 21.5 µM) | 32 (≈ 43 µM) | 32 (≈ 43 µM) | 32 (≈ 43 µM) |
| NC[C@H]1O[C@H](O[C@H]2[C@H](O)[C@@H](O)[C@H](N)C[C@@H]2N)[C@H](N)[C@@H](O)[C@@H]1O [NEAMINE] | 16 (≈ 49.6 µM) | 2 (≈ 6.2 µM) | > 128 | 32 (≈ 99.3 µM) | > 128 | > 128 | 16 (≈ 49.6 µM) | 32 (≈ 99.3 µM) | 32 (≈ 99.3 µM) | > 128 | 32 (≈ 99.3 µM) | > 128 | > 128 | 32 (≈ 99.3 µM) | > 128 | ≥ 128 | > 128 |
| CCCCCCO[C@@H]1[C@@H](N)[C@@H](O[C@H]2[C@H](O)[C@@H](OCCCCCC)[C@H](N)C[C@@H]2N)O[C@H](CN)[C@H]1O | > 128 | > 128 | > 128 | 128 (≈ 261 µM) | 128 (≈ 261 µM) | > 128 | 128 (≈ 261 µM) | > 128 | 128 (≈ 261 µM) | > 128 | 128 (≈ 261 µM) | > 128 | 128 (≈ 261 µM) | 128 (≈ 261 µM) | > 128 | 128 (≈ 261 µM) | > 128 |
| N[C@H]1[C@@H](O[C@H]2[C@H](O)[C@@H](OCc3ccc4ccccc4c3)[C@H](N)C[C@@H]2N)O[C@H](CO)[C@@H](OCc2ccc3ccccc3c2)[C@@H]1OCc1ccc2ccccc2c1 | 16 (≈ 21.5 µM) | 1 (≈ 1.34 µM) | 32 (≈ 43 µM) | 2 (≈ 2.69 µM) | 64 (≈ 86 µM) | 4 (≈ 5.38 µM) | 32 (≈ 43 µM) | 32 (≈ 43 µM) | 64 (≈ 86 µM) | > 128 | 16 (≈ 21.5 µM) | 8 (≈ 10.8 µM) | 16 (≈ 21.5 µM) | 32 (≈ 43 µM) | 32 (≈ 43 µM) | 128 (≈ 172 µM) | 32 (≈ 43 µM) |
| NC[C@@H]1O[C@H](O[C@H]2[C@@H](O)[C@H](O[C@@H]3[C@@H](O)[C@H](N)C[C@H](N)[C@H]3O[C@H]3O[C@H](CN)[C@@H](O)[C@H](O)[C@H]3N)O[C@@H]2CO)[C@H](N)[C@@H](O)[C@@H]1O [FRAMYCETIN] | 1 (≈ 1.63 µM) | 0.5 (≈ 0.813 µM) | 128 (≈ 208 µM) | 2 (≈ 3.25 µM) | > 128 | > 128 | 2 (≈ 3.25 µM) | 16 (≈ 26 µM) | 2 (≈ 3.25 µM) | > 128 | 1 (≈ 1.63 µM) | 32 (≈ 52.1 µM) | 4 (≈ 6.51 µM) | 1 (≈ 1.63 µM) | 32 (≈ 52.1 µM) | 128 (≈ 208 µM) | 64 (≈ 104 µM) |
| NC[C@H]1O[C@H](O[C@H]2[C@H](O)[C@@H](OCc3ccc4ccccc4c3)[C@H](N)C[C@@H]2N)[C@H](N)[C@@H](OCc2ccc3ccccc3c2)[C@@H]1O | 8 (≈ 13.3 µM) | 64 (≈ 106 µM) | 128 (≈ 212 µM) | 8 (≈ 13.3 µM) | 16 (≈ 26.5 µM) | 4 (≈ 6.64 µM) | 8 (≈ 13.3 µM) | ≥ 128 | 64 (≈ 106 µM) | > 128 | 8 (≈ 13.3 µM) | 8 (≈ 13.3 µM) | 64 (≈ 106 µM) | 64 (≈ 106 µM) | > 128 | 16 (≈ 26.5 µM) | 128 (≈ 212 µM) |
